# What was measured:
# Format in all cases: functional
# Mus musculus [1] = assay: Compound was tested for antidepressant activity by determining the reversal of tetrabenazine-induced ptosis upon oral administration; 3.0-12.0
# In short: (§1)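 Mice given test drug orally; 30 min later challenged with tetrabenazine (methanesulfonate) 32 mg/kg ip in 0.05 M KCl pH 2.0. Scored 1 h after test drug for exploratory activity and ptosis; ptosis antagonism = lid closure <50% in both eyes exactly 2 s after placing mouse facing observer. ED50 calculated by Thompson method.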
# Mus musculus [2] = assay: The effect on excitement was measured in mice following oral administration
# In short: (§2)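 Observed at 0.5, 2, 5 and 24 h for ataxia (abnormal gait/imprecise movement), pupil diameter (dissecting microscope, 20×, micrometer), excitement (spontaneous running/jumping) and electroshock protection (corneal electrodes at 2 and 5 h). ED50 by Thompson method.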
# Mus musculus [3] = assay: Compound was tested for antidepressant activity by determining the decreased exploratory activity in mice upon oral administration; in short: as §1
# Mus musculus [4] = assay: The effect on electroshock protection in mice following oral administration; in short: as §2
# Mus musculus [5] = assay: The effect on 24-hour mortality in mice following oral administration
# Mus musculus [6] = assay: Effect on pupil dilation was measured in mice upon oral administration; in short: as §2
# Mus musculus [7] = assay: The effect on ataxia in mice following oral administration; in short: as §2
# Mus musculus [8] = assay: Compound was tested for antidepressant activity by determining the reversal of tetrabenazine-induced ptosis upon oral administration; 1.1-1.8
# Mus musculus [9] = assay: Compound was tested for antidepressant activity by determining the decreased exploratory activity in mice upon oral administration; 2.7-4.6
# Mus musculus [10] = assay: Compound was tested for antidepressant activity by determining the reversal of tetrabenazine-induced ptosis upon oral administration; 84-110; in short: as §1
# Mus musculus [11] = assay: Compound was tested for its antidepressant activity by determining the decreased exploratory activity in mice upon oral administration; 8.1-15.4; in short: as §1
# Mus musculus [12] = assay: Antidepressant activity by determining the reversal of tetrabenazine-induced ptosis upon oral administration; in short: as §1
# Mus musculus [13] = assay: Compound was tested for antidepressant activity by determining the reversal of tetrabenazine-induced ptosis upon oral administration; 0.7-1.9; in short: as §1
# Mus musculus [14] = assay: Compound was tested for antidepressant activity by determining the decreased exploratory activity in mice upon oral administration; 6.0-12.0; in short: as §1
# Mus musculus [15] = assay: Compound was tested for antidepressant activity by determining the reversal of tetrabenazine-induced ptosis upon oral administration; 0.5-0.9; in short: as §1
# Mus musculus [16] = assay: Compound was tested its antidepressant activity by determining the decreased exploratory activity in mice upon oral administration; 1.1-2.1; in short: as §1
# Mus musculus [17] = assay: Compound was tested for antidepressant activity by determining the decreased exploratory activity in mice upon oral administration; 12-32; in short: as §1
# Mus musculus [18] = assay: Compound was tested for antidepressant activity by determining the reversal of tetrabenazine-induced ptosis upon oral administration; 7-22; in short: as §1
# Mus musculus [19] = assay: Antidepressant activity by determining the decreased exploratory activity in mice upon oral administration; in short: as §1
# Mus musculus [20] = assay: Compound was tested for antidepressant activity by determining the reversal of tetrabenazine-induced ptosis upon oral administration; 22-53; in short: as §1
# Mus musculus [21] = assay: The effect on ataxia was measured in mice upon ip administration
# Mus musculus [22] = assay: The effect on electroshock protection was measured in mice upon ip administration
# Mus musculus [23] = assay: The effect on 24-hour mortality was measured in mice upon ip administration
# Mus musculus [24] = assay: The effect on excitement was measured in mice upon ip administration
# Mus musculus [25] = assay: Compound was tested for antidepressant activity by determining the reversal of tetrabenazine-induced ptosis upon oral administration; 27-60; in short: as §1
# Mus musculus [26] = assay: Compound was tested for antidepressant activity by determining the decreased exploratory activity in mice upon oral administration; 4.7-17; in short: as §1
# Mus musculus [27] = assay: Compound was tested for antidepressant activity by determining the reversal of tetrabenazine-induced ptosis upon oral administration; 1.3-2.7; in short: as §1
# Mus musculus [28] = assay: Compound was tested for antidepressant activity by determining the decreased exploratory activity in mice upon oral administration; 34-158; in short: as §1
Compound,ED50 (Mus musculus [2]),ED50 (Mus musculus [4]),ED50 (Mus musculus [5]),ED50 (Mus musculus [6]),ED50 (Mus musculus [7]),also measured
CN(C)CC/N=C1\c2ccccc2COc2ccccc21,> 324 mg/kg,60 mg/kg,200 mg/kg,20 mg/kg,36 mg/kg,ED50 (Mus musculus [1]): 6 mg/kg; ED50 (Mus musculus [3]): 33 mg/kg
CN(C)CCC=C1c2ccccc2CCc2ccccc21 [AMITRIPTYLINE],> 324 mg/kg,43 mg/kg,190 mg/kg,23 mg/kg,14 mg/kg,ED50 (Mus musculus [8]): 1.4 mg/kg; ED50 (Mus musculus [9]): 3.5 mg/kg
CN(C)CCCN=c1c2ccccc2sc2ccccc12,60 mg/kg,> 324 mg/kg,200 mg/kg,60 mg/kg,60 mg/kg,ED50 (Mus musculus [3]): 125 mg/kg; ED50 (Mus musculus [10]): 96 mg/kg
CN(C)CC/N=C1\c2ccccc2CCc2ccc(Cl)cc21 (mixture of isomers),> 324 mg/kg,60 mg/kg,100 mg/kg,36 mg/kg,20 mg/kg,ED50 (Mus musculus [11]): 11.2 mg/kg; ED50 (Mus musculus [12]): 4.9 mg/kg
CCNCCN=C1c2ccccc2C2CC2c2ccccc21 (centres undefined),> 324 mg/kg,> 324 mg/kg,200 mg/kg,36 mg/kg,36 mg/kg,ED50 (Mus musculus [13]): 1.1 mg/kg; ED50 (Mus musculus [14]): 8.4 mg/kg
NCCN=C1c2ccccc2C2CC2c2ccccc21 (centres undefined),> 324 mg/kg,100 mg/kg,200 mg/kg,100 mg/kg,60 mg/kg,ED50 (Mus musculus [15]): 0.7 mg/kg; ED50 (Mus musculus [16]): 1.5 mg/kg
CN(C)CC/N=C1\c2ccccc2CNc2ccccc21,> 324 mg/kg,> 324 mg/kg,300 mg/kg,36 mg/kg,36 mg/kg,ED50 (Mus musculus [17]): 20 mg/kg; ED50 (Mus musculus [18]): 12 mg/kg
c1ccc2c(c1)C(=NCCN1CCCCC1)c1ccccc1C1CC21 (centres undefined),> 324 mg/kg,> 324 mg/kg,200 mg/kg,> 324 mg/kg,12 mg/kg,ED50 (Mus musculus [19]): > 125 mg/kg; ED50 (Mus musculus [20]): 34 mg/kg
c1ccc2c(c1)CCc1ccccc1C2=NCCN1CCOCC1,–,–,–,100 mg/kg,–,ED50 (Mus musculus [19]): > 125 mg/kg; ED50 (Mus musculus [21]): 200 mg/kg; ED50 (Mus musculus [22]): 300 mg/kg; ED50 (Mus musculus [23]): 300 mg/kg; ED50 (Mus musculus [24]): > 324 mg/kg; ED50 (Mus musculus [12]): > 125 mg/kg
CN(C)CC/N=C1\c2ccccc2CS(=O)(=O)c2ccccc21,200 mg/kg,> 324 mg/kg,> 324 mg/kg,36 mg/kg,200 mg/kg,ED50 (Mus musculus [19]): > 125 mg/kg; ED50 (Mus musculus [25]): 40 mg/kg
CN(C)CCN=C1c2ccccc2CCc2ccccc21,> 324 mg/kg,36 mg/kg,100 mg/kg,20 mg/kg,20 mg/kg,ED50 (Mus musculus [26]): 9 mg/kg; ED50 (Mus musculus [27]): 1.9 mg/kg
CN(C)CCN=c1c2ccccc2oc2ccccc12,60 mg/kg,> 324 mg/kg,300 mg/kg,> 324 mg/kg,60 mg/kg,ED50 (Mus musculus [28]): 73 mg/kg; ED50 (Mus musculus [12]): > 125 mg/kg

# Reference: ChEMBL document CHEMBL1121802, “Imine analogues of tricyclic antidepressants” (1981)
